Reference: ChEMBL document CHEMBL1123352, “Anticonvulsant activity of 2- and 3-aminobenzanilides” (J Med Chem, 1986)
Several values for one entry are separate records, joined by “and”; a condition that tells them apart may be missing. Equal values may be shown once. Activity calls are given as the source filed them. The rule behind the calls is not given here.

Assays:
[1] = system: Mus musculus; assay: Anticonvulsant activity against subcutaneous pentylenetetrazole induced convulsions in mice 30 min after ip administration of 600 mg/kg.; type: functional, organism-based; design: dose 600 mg/kg
Procedure, shortened: (§1)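 Male Carworth Farms No. 1 mice were dosed ip with compound in 30% PEG 400, at 30–600 mg/kg, and read at 30 min and 4 h. Pentylenetetrazole was given at 85 mg/kg as a 0.5% solution sc in the posterior midline. Protection meant no single episode of clonic spasms lasting at least 5 s over a 30-min observation.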

[2] = system: Mus musculus; assay: Anticonvulsant activity against subcutaneous pentylenetetrazole induced convulsions in mice 4 hours after ip administration of 600 mg/kg; No=No activity; type: functional, organism-based; design: dose 600 mg/kg; procedure, shortened: as §1
[3] = system: Mus musculus; assay: Compound was tested for toxicity by rotarod assay method in mice 4 hours after ip administration at 600 mg/kg; no activity; type: organism-based; design: dose 600 mg/kg, route intraperitoneal; conditions: in vivo
[4] = system: Mus musculus; assay: Anticonvulsant activity against maximal electroshock (MES) induced seizures in mice 30 minutes after ip administration of 600 mg/kg; NA=No activity; type: functional, organism-based; design: dose 600 mg/kg
Procedure, shortened: (§2)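 Male Carworth Farms No. 1 mice were dosed ip with compound in 30% polyethylene glycol 400, at 30, 100 and 300 mg/kg and sometimes 600 mg/kg, and tested 30 min and 4 h later. A drop of 0.9% saline went in the eye, then 60-cycle AC at 50 mA was given for 0.2 s via corneal electrodes. Protection meant abolition of hind limb tonic extension.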

[5] = system: Mus musculus; assay: Anticonvulsant activity against maximal electroshock (MES) induced seizures in mice 4 hours after ip administration of 600 mg/kg.; type: functional, organism-based; design: dose 600 mg/kg; procedure, shortened: as §2
[6] = system: Mus musculus; assay: Compound was tested for toxicity by rotarod assay method in mice 30 min after ip administration at 600 mg/kg; no activity; type: organism-based; design: dose 600 mg/kg, route intraperitoneal; conditions: in vivo, 0.5 h
[7] = system: Mus musculus; assay: Compound was tested for toxicity by rotarod assay method in mice 30 min after ip administration of 300 mg/kg; A=Active; type: organism-based; design: dose 300 mg/kg, route intraperitoneal; conditions: in vivo, 0.5 h
[8] = system: Mus musculus; assay: Anticonvulsant activity against maximal electroshock (MES) induced seizures in mice 4 hours after ip administration of 300 mg/kg; A=Active; type: functional, organism-based; design: dose 300 mg/kg; procedure, shortened: as §2
[9] = system: Mus musculus; assay: Anticonvulsant activity against sc pentylenetetrazole induced convulsions in mice 4 hr after ip administration of 600 mg/kg; A=Active; type: functional, organism-based; design: dose 600 mg/kg; procedure, shortened: as §1
[10] = system: Mus musculus; assay: Anticonvulsant activity against maximal electroshock (MES) induced seizures in mice 30 minutes after ip administration of 100 mg/kg; A=Active; type: functional, organism-based; design: dose 100 mg/kg; procedure, shortened: as §2
[11] = system: Mus musculus; assay: Anticonvulsant activity against sc pentylenetetrazole-induced convulsions in mice 30 minutes after ip administration of 300 mg/kg; A=Active; type: functional, organism-based; design: dose 300 mg/kg; procedure, shortened: as §1
[12] = system: Mus musculus; assay: Compound was tested for toxicity by rotarod assay method in mice 4 hours after ip administration of 600 mg/kg; A=Active; type: organism-based; design: dose 600 mg/kg, route intraperitoneal; conditions: in vivo
[13] = system: Mus musculus; assay: Anticonvulsant activity against sc pentylenetetrazole-induced convulsions in mice 4 hr after ip administration of 600 mg/kg; A=Active; type: functional, organism-based; design: dose 600 mg/kg; procedure, shortened: as §1
[14] = system: Mus musculus; assay: Anticonvulsant activity against maximal electroshock (MES) induced seizures in mice 4 hours after ip administration of 600 mg/kg; A=Active; type: functional, organism-based; design: dose 600 mg/kg; procedure, shortened: as §2
[15] = Protective index measured as the ratio between TD50 and ED50; type: ADME
[16] = system: Mus musculus; assay: (§3) Compound for toxicity by rotarod assay method in mice after administration; type: organism-based; conditions: in vivo
Procedure, shortened: (§4)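 Neurologic deficit was tested in male Carworth Farms No. 1 mice 30 min and 4 h after ip dosing in 30% PEG 400, at 30–600 mg/kg. Each mouse was placed on a 1-in.-diameter knurled plastic rod turning at 6 rpm. Toxicity meant failing to stay on the rod for 1 min.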

[17] = system: Mus musculus; assay: Compound for anticonvulsant activity against maximal electroshock (MES)-induced seizures in mice after administration; type: functional; procedure, shortened: as §2
[18] = system: Mus musculus; assay: Compound was tested for toxicity by rotarod assay method in mice after intraperitoneal administration after 30 minutes; type: functional, organism-based; procedure, shortened: as §4
[19] = system: Mus musculus; assay: Anticonvulsant activity against subcutaneous pentylenetetrazole induced convulsions in mice 4 hr after ip administration of 600 mg/kg.; type: functional, organism-based; design: dose 600 mg/kg; procedure, shortened: as §1
[20] = system: Mus musculus; assay: Anticonvulsant activity against maximal electroshock (MES) induced seizures in mice 30 minutes after ip administration of 600 mg/kg; A=Active; type: functional, organism-based; design: dose 600 mg/kg; procedure, shortened: as §2
[21] = system: Mus musculus; assay: Compound was tested for toxicity by rotarod assay method in mice after intraperitoneal administration after 4 hours; type: functional, organism-based; procedure, shortened: as §4
[22] = system: Mus musculus; assay: Compound was tested for toxicity by rotarod assay method in mice 4 hours after ip administration of 600 mg/kg; NA=No activity; type: organism-based; design: dose 600 mg/kg, route intraperitoneal; conditions: in vivo
[23] = system: Mus musculus; assay: Compound was tested for toxicity by rotarod assay method in mice 30 min after ip administration of 600 mg/kg; A=Active; type: organism-based; design: dose 600 mg/kg, route intraperitoneal; conditions: in vivo, 0.5 h
[24] = system: Mus musculus; assay: Anticonvulsant activity against subcutaneous pentylenetetrazole induced convulsions in mice 4 hours after ip administration of 600 mg/kg; NA=No activity; type: functional, organism-based; design: dose 600 mg/kg; procedure, shortened: as §1
[25] = system: Mus musculus; assay: Anticonvulsant activity against maximal electroshock (MES) induced seizures in mice 30 minutes after ip administration of 300 mg/kg; A=Active; type: functional, organism-based; design: dose 300 mg/kg; procedure, shortened: as §2
[26] = as §3; type: organism-based; conditions: mouse, in vivo; procedure, shortened: as §4
[27] = organism: Mus musculus; assay: Anticonvulsant activity against maximal electroshock (MES)-induced seizures in mice; type: functional; procedure, shortened: as §2

Compound | Anticonvulsant activity [1] | Anticonvulsant activity [2] | Toxicity [3] | Anticonvulsant activity [4] | Anticonvulsant activity [5] | Toxicity [6] | Anticonvulsant activity [11] | other results
Cc1cc(C)cc(NC(=O)c2ccccc2N)c1 | inactive | inactive | Not Active | inactive | inactive | Not Active | – | –
Nc1cccc(C(=O)Nc2ccccc2)c1 | – | – | – | – | – | – | Active | Toxicity [7]: Active; Anticonvulsant activity [8]: Active; Anticonvulsant activity [9]: Active; Anticonvulsant activity [10]: Active; Toxicity [12]: Active
Cc1ccc(NC(=O)c2cccc(N)c2)c(C)c1 | inactive | inactive | Not Active | inactive | inactive | Not Active | – | –
Cc1cccc(NC(=O)c2cccc(N)c2)c1 | – | – | – | – | – | – | Active | Toxicity [7]: Active; Anticonvulsant activity [13]: Active; Anticonvulsant activity [10]: Active; Toxicity [12]: Active; Anticonvulsant activity [14]: Active
Cc1ccc(C)c(NC(=O)c2ccccc2N)c1 | inactive | inactive | Not Active | inactive | inactive | Not Active | – | –
CC(NC(=O)c1ccc(N)cc1)c1ccccc1 (stereo not given) | – | – | – | – | – | – | – | PI [15]: 9.5 and 4.1; TD50 [16]: 170.78 mg/kg
Cc1cccc(C)c1NC(=O)c1ccc(N)cc1 [AMELTOLIDE] | – | – | – | – | – | – | – | ED50 [17]: 2.6 mg/kg
Cc1cccc(NC(=O)c2cccc(N)c2)c1C | inactive | – | – | – | inactive | – | – | Toxicity [18]: inactive; Anticonvulsant activity [19]: inactive; Anticonvulsant activity [20]: Active; Toxicity [21]: inactive
Cc1cccc(NC(=O)c2ccccc2N)c1 | inactive | inactive | Not Active | inactive | inactive | Not Active | – | –
Nc1ccccc1C(=O)Nc1ccccc1 | inactive | – | – | – | inactive | – | – | Toxicity [22]: Not Active; Toxicity [23]: Active; Anticonvulsant activity [24]: inactive; Anticonvulsant activity [25]: Active
Cc1cc(C)cc(NC(=O)c2cccc(N)c2)c1 | – | – | – | – | – | – | Active | Anticonvulsant activity [19]: inactive; Anticonvulsant activity [8]: Active; Toxicity [23]: Active; Anticonvulsant activity [25]: Active
Cc1ccccc1NC(=O)c1cccc(N)c1 | – | – | – | – | – | – | Active | Toxicity [7]: Active; Anticonvulsant activity [19]: inactive; Anticonvulsant activity [8]: Active; TD50 [26]: 109 mg/kg; Anticonvulsant activity [10]: Active; Toxicity [12]: Active; ED50 [27]: 44.7 mg/kg
CC(C)c1ccccc1NC(=O)c1ccccc1N | inactive | inactive | Not Active | inactive | inactive | Not Active | – | –
